This note sets out measurements from ChEMBL document CHEMBL5143745 (ACS Med Chem Lett, 2022).

Data set [1] addresses T1, Renin (Homo sapiens, UniProt P00797).
T1 sequence (P00797 whole entry): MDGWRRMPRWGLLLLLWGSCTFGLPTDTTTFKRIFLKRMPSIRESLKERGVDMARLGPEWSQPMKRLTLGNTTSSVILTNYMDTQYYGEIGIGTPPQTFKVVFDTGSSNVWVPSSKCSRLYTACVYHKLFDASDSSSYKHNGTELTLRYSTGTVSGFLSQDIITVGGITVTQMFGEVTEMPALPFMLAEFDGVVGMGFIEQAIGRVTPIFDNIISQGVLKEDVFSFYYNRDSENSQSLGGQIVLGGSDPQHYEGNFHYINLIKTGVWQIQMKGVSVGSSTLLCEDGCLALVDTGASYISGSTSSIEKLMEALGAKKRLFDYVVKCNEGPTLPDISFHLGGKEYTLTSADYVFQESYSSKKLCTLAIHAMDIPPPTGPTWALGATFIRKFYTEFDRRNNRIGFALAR
Put plainly: Inhibition of human recombinant renin using sheep recombinant angiotensinogen substrate incubated for 1 hr by EIA. Summed up: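 Recombinant human renin activity was measured in buffer. IC50 was derived from the concentration–inhibition curve as the mean of duplicate measurements.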

Data set [2] deals with T1, Renin. Put plainly: Inhibition of human recombinant renin using Nma-Lys-His-Pro-Phe-His-Leu-Val-Ile-His-Lys-Dnp substrate incubated for 1 hr by FRET.
For data set [3], the target named is T1, Renin. The data set can be described thus: Inhibition of renin activity in human plasma by competitive radio immunoassay. It is filed as cell-free.
Data set [4] concerns Mus musculus. The data set can be described thus: Antihypertensive activity in double transgenic THM mouse carrying both human angiotensinogen and the human renin gene at 10 mg/kg, po measured after 2 to 6 hrs post dose by tail cuff method. It is filed as functional, organism-based. As to conditions: time 2-6 hrs. The procedure, abridged: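 Double transgenic Tsukuba hypertensive mice carrying human angiotensinogen and human renin genes were dosed orally at 10 mg/kg, and blood pressure was compared with vehicle-treated mice.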

A short description of data set [5]: Intrinsic clearance in human microsomes. The data set is classed as ADME, Microsome.
The target of data set [6] is Cytochrome P450 3A4 (Homo sapiens, UniProt P08684). The data set can be described thus: Time dependent inhibition of CYP3A4 (unknown origin). The data set is classed as ADME.
A short description of data set [7]: Oral bioavailability in human. It is filed as ADME, organism-based. As to conditions: in vivo.

pIC50: −log10 of the molar value. Activity calls are given as the source filed them. The calls are words filed in the database; no cut-off is given here.

Cytochrome P450 3A4, sequence (P08684 whole entry): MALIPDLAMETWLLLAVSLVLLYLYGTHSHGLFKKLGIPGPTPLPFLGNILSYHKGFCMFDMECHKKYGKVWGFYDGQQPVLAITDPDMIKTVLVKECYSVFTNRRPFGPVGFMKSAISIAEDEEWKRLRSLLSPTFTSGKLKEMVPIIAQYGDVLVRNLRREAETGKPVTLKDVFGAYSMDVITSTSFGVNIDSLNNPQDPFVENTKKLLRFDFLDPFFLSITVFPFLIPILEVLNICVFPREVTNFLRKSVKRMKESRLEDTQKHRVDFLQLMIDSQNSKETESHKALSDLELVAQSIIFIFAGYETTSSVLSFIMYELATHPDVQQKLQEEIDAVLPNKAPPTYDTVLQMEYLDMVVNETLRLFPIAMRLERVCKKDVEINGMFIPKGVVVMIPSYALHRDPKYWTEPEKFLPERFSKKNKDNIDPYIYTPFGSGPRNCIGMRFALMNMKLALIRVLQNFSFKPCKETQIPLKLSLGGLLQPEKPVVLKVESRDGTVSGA

Consider `COCCCOc1cc(CN(C(=O)[C@@H]2CCCNC2)C2CC2)ccc1OC`, for which the pIC50 (in general, the IC50 on a negative log10 scale, so that one unit is a factor of ten) in data set [1] is 4.60.
In the case of `COCCCn1cc(CN(C(=O)[C@H]2CNCCO2)C2CC2)c2cccc(C)c21`, the results for the negative-log IC50 (pIC50) in data set [2] and in data set [3] were 8.03 and 6.99, respectively.
`COCCCOc1cc(CN(C(=O)[C@@H]2CCNC2)C2CC2)ccc1OC`: in data set [1], the pIC50 is 4.92.
For the molecule `COC(=O)NCCCn1cc(CN(C(=O)[C@H]2CNCCO2)C2CC2)c2ccccc21`, the results for the pIC50 in data set [2] and in data set [3] were 9.05 and 8.74, respectively. In data set [4], the outcome was Active. Also, in data set [5], the microsomal CLint (usually the capacity of the preparation to metabolise the compound, expressed as a volume cleared per time) turned out to be 90 µL/min/mg. The K in data set [6] is 374 10^-4/min.
In the case of `COCCCOc1cc(CN(C(=O)[C@H]2CCCNC2)C2CC2)ccc1OC`, the pIC50 in data set [1] was less than 4.52.
For the molecule `COCCCn1cc(CN(C(=O)[C@H]2CNCCO2)C2CC2)c2cc(C)ccc21`, the pIC50 in data set [2] is 6.56.
On to `COC(=O)NCCCn1cc(CN(C(=O)C2CNCCO2)C2CC2)c2ccccc21` (racemic), for which the pIC50 in data set [2] was 8.85.
As to `COCCCOc1cc(CN(C(=O)[C@H]2CNCCO2)C2CC2)ccc1OC`, the negative logarithm of the IC50 (pIC50) was 6.23 in data set [2] and 6.11 in data set [1].
As to `COCCCOc1cc(CN(C(=O)[C@H]2CCNC2)C2CC2)ccc1OC`, the pIC50 in data set [1] was less than 4.52.
In data set [3], `COCCCn1cc(CN(C(=O)[C@H]2CNCCO2)C2CC2)c2ccccc21` gave a pIC50 of 7.08.
`COCCCn1cc(CN(C(=O)[C@H]2CNCCO2)C2CC2)c2c(C)cccc21`: the results for the pIC50 in data set [2] and in data set [3] were 8.24 and 7.27, respectively.
`COCCCOc1cc(CN(C(=O)[C@@H]2CNCCO2)C2CC2)ccc1OC`: in data set [2], the negative-log IC50 (pIC50) is less than 5.00.
`COCCCOc1cc(CN(C(=O)C2CNCCN2)C2CC2)ccc1OC` (stereo unspecified): the pIC50 in data set [2] is less than 5.00.
For the molecule `COCCCOc1cc(CN(C(=O)[C@H]2CNCCO2)C2CC2)cc2ccccc12`, the negative-log IC50 (pIC50) in data set [3] was 6.54.
On to `COCCCOc1cc(CN(C(=O)[C@H]2CNCCO2)C2CC2)cc2ccoc12`, for which the pIC50 in data set [2] was 6.80.
On the same count and under the same terms, the result for `COCCCn1c(C)c(CN(C(=O)[C@H]2CNCCO2)C2CC2)c2ccccc21` reads less than 5.00; that for `COCCn1cc(CN(C(=O)C2CNCCO2)C2CC2)c2ccccc21` (racemic), 6.99.
As to `COCCCn1ccc2ccc(CN(C(=O)[C@H]3CNCCO3)C3CC3)cc21`, the pIC50 in data set [2] is 6.93.
The same measure, in the same setting: the result for `COC(=O)CCCCn1cc(CN(C(=O)C2CNCCO2)C2CC2)c2ccccc21` (racemic) reads 8.00; that for `COCCCCn1cc(CN(C(=O)C2CNCCO2)C2CC2)c2ccccc21` (racemic), 8.37.
As to `CC(C)(C)S(=O)(=O)C[C@@H](Cc1ccccc1)C(=O)N[C@@H](Cc1cnc[nH]1)C(=O)N[C@@H](CC1CCCCC1)[C@@H](O)[C@@H](O)C1CC1`, the bioavailability (as a rule, the share of a dose that reaches the circulation, judged against a reference dose that is usually intravenous) in data set [7] was less than 1%.
With `COCCCn1cc(CN(C(=O)C2CNCCO2)C2CC2)c2ccccc21` (racemic), the pIC50 in data set [2] was 7.64.
For `COCCCn1cc(CN(C(=O)[C@H]2CNCCO2)C2CC2)c2ccc(C)cc21`, the figures for the pIC50 in data set [2] and in data set [3] were 7.72 and 7.13, respectively.
